Measured values published in ChEMBL document CHEMBL1129247, “Dihydrobenzofuran analogues of hallucinogens. 3. Models of 4-substituted (2,5-dimethoxyphenyl)alkylamine derivatives with rigidified methoxy groups” (J Med Chem, 1996).
pKi: −log10 of the molar value.

Key:
[1] = target: 5-hydroxytryptamine receptor 2A (Rattus norvegicus, UniProt P14842); assay: Binding affinity towards rat cortical 5-hydroxytryptamine 2A receptor using [3H]ketanserin as radioligand
Rattus norvegicus [2] = species: Rattus norvegicus; assay: Effective dose for behavioral activity or hallucinogenic potential in drug discrimination studies in LSD(d-lysergic acid N,N-diethylamide) trained rats; type: functional; set-up: unit not given here
Procedure, shortened: (§1)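 Male Sprague–Dawley rats (200–220 g) trained in a two-lever, FR50 food task to tell LSD tartrate (0.08 mg/kg ip) from saline. Test drugs were given ip in 0.9% saline 30 min before extinction sessions. The first lever reaching 50 presses was scored; no completion within 5 min counted as disruption.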

[3] = target: T1, 5-hydroxytryptamine receptor 1A (Rattus norvegicus, UniProt P19327); assay: Binding affinity towards rat hippocampal 5-hydroxytryptamine 1A receptor using [3H]8-OH-DPAT as radioligand; type: tissue-based, Hippocampus
T1 sequence (P19327 whole entry): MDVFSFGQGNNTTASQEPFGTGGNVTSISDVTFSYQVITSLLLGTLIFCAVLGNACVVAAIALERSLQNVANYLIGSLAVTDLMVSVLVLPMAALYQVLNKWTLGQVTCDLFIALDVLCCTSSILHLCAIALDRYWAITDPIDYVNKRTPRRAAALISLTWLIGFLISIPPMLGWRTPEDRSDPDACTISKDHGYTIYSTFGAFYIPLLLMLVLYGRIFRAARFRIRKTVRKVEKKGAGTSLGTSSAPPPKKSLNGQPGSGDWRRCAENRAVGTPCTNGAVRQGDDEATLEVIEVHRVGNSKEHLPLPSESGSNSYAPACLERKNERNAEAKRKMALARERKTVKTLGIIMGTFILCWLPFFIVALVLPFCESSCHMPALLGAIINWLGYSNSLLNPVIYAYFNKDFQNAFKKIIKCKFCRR
Procedure, shortened: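 Hippocampus pooled from male Sprague–Dawley rats (175–199 g), homogenised in sucrose and frozen. Membranes washed and preincubated twice at 37 °C in Tris HCl pH 7.4 with EDTA, ascorbate and pargyline. Assay: 0.75 nM [3H]-8-OH-DPAT, 200–400 μg protein, 15 min at 37 °C, GF/C filtration. Nonspecific binding: 10 μM 5-HT. Run in triplicate; expressed as Ki.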

[4] = target: T2, 5-hydroxytryptamine receptor 2C (Homo sapiens, UniProt P28335); assay: Antagonistic activity at cloned human 5-hydroxytryptamine 2C receptor using [3H]mesulergine as radioligand; type: functional
T2 sequence (P28335 whole entry): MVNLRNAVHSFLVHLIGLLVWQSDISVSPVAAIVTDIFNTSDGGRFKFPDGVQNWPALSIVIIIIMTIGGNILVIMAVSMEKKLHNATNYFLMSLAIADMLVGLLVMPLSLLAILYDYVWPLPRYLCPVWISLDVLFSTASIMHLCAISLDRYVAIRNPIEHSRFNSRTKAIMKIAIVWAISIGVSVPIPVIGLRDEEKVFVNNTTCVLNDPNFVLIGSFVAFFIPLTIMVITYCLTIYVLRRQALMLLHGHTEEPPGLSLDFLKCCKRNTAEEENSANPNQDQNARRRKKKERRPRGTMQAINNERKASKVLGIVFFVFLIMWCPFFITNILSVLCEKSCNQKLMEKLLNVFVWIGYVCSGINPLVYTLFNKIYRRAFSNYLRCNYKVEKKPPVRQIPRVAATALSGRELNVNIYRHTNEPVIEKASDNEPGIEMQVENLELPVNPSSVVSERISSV
Procedure, shortened: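 AV12 membranes expressing human 5-HT2C. The 0.8 mL assay held 0.74–0.82 nM [3H]mesulergine, varying competitor and Tris HCl, final pH 7.6. Incubated 30 min at 37 °C, then filtered, washed and counted by liquid scintillation. Mianserin defined nonspecific binding.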

[5] = target: T2, 5-hydroxytryptamine receptor 2C; assay: Agonistic activity at cloned human 5-hydroxytryptamine 2C receptor using [125I]DOI as radioligand; type: functional
Procedure, shortened: (§2)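 AV12 hamster fibroblast membranes stably expressing the human receptor. Final buffer: 10 μM pargyline, 9.75 mM MgCl2, 0.5 mM EDTA, 0.1% Na ascorbate, 50 mM Tris HCl pH 7.4. [125I]DOI was at about 0.07–0.15 nM, with about 40 μg (2A) or 30 μg (2C) protein, for 30 min at 37 °C. Nonspecific binding: 1 μM ketanserin (2A) or 10 μM mianserin (2C). Read by filtration and gamma counting.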

[6] = target: T3, 5-hydroxytryptamine receptor 2B (Homo sapiens, UniProt P41595); assay: Agonistic activity at cloned human 5-hydroxytryptamine 2B receptor using [3H]-5-HT as radioligand; type: functional
T3 sequence (P41595 whole entry): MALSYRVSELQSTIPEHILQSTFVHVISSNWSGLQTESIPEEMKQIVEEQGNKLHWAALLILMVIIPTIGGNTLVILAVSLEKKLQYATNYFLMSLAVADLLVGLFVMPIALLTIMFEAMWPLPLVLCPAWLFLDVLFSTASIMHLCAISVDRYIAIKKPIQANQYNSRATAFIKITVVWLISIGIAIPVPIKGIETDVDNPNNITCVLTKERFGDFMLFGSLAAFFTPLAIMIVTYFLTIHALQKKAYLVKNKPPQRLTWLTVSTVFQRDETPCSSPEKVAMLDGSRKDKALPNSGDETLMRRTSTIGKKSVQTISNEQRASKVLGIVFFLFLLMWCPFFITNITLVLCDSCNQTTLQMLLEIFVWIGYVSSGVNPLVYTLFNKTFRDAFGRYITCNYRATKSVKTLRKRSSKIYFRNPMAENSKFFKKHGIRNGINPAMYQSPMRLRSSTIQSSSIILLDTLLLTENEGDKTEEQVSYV
Procedure, shortened: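 Membranes from AV12 hamster fibroblasts stably expressing human 5-HT2B, lysed hypotonically in 50 mM Tris HCl pH 7.4. Competition against about 2 nM [3H]-5-HT (free level measured) in 50 mM Tris, 3 mM CaCl2, 10 μM pargyline, 0.1% ascorbic acid, pH 7.4. Drug dilutions spanned 6 log units. About 100-150 μg protein per tube, 15 min at 37 °C, in triplicate. Nonspecific binding with 10 μM 5-HT or 1-NP. Filtration, then scintillation counting.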

[7] = target: T4, 5-hydroxytryptamine receptor 2A (Homo sapiens, UniProt P28223); assay: Antagonistic activity at cloned human 5-hydroxytryptamine 2A receptor using [3H]ketanserin as radioligand; type: functional
T4 sequence (P28223 whole entry): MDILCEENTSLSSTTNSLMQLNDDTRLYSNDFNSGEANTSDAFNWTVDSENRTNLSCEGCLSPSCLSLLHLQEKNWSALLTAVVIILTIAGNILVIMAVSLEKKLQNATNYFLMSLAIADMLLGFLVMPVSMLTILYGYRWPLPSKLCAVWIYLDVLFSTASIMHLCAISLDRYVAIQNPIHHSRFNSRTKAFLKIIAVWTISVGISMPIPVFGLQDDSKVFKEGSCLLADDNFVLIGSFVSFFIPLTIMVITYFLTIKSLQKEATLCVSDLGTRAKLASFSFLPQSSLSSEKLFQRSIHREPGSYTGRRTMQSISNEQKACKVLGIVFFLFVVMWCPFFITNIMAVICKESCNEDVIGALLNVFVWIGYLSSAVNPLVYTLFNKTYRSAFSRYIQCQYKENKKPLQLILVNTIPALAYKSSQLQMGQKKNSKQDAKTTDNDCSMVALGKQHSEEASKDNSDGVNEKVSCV
Procedure, shortened: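 Human 5-HT2A expressed in AV12 cell membranes. The 0.8 mL assay held 50 mM Tris HCl, 100 nM prazosin to block α1 sites, 0.4–0.5 nM [3H]ketanserin and varying competitor, final pH 7.6. Incubated 15 min at 37 °C, then filtered and washed. Mianserin 3 μM defined nonspecific binding. Read by liquid scintillation.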

[8] = target: T3, 5-hydroxytryptamine receptor 2B; assay: Antagonistic activity at cloned human 5-hydroxytryptamine 2B receptor using [3H]rauwolscine as radioligand; type: functional
Procedure, shortened: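 Human 5-HT2B membranes from stably transformed AV12 cells in Tris HCl pH 7.4. Competition against 2 nM [3H]rauwolscine (final), with 500 nM efaroxan to mask α2 sites, in 50 mM Tris HCl pH 7.4. Incubated 20 min at 37 °C, then filtered. Nonspecific binding with 10 μM 1-naphthylpiperazine.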

[9] = target: T4, 5-hydroxytryptamine receptor 2A; assay: Agonistic activity at cloned human 5-hydroxytryptamine 2A receptor using [125I]DOI as radioligand; type: functional; procedure, shortened: as §2
Rattus norvegicus [10] = species: Rattus norvegicus; assay: Effective dose in Drug Discrimination studies in LSD(d-lysergic acid N,N-diethylamide) trained rats. No. of animals tested 15; type: functional; procedure, shortened: as §1

Chain of 5-hydroxytryptamine receptor 2A (Rattus norvegicus, UniProt P14842) (P14842 whole entry): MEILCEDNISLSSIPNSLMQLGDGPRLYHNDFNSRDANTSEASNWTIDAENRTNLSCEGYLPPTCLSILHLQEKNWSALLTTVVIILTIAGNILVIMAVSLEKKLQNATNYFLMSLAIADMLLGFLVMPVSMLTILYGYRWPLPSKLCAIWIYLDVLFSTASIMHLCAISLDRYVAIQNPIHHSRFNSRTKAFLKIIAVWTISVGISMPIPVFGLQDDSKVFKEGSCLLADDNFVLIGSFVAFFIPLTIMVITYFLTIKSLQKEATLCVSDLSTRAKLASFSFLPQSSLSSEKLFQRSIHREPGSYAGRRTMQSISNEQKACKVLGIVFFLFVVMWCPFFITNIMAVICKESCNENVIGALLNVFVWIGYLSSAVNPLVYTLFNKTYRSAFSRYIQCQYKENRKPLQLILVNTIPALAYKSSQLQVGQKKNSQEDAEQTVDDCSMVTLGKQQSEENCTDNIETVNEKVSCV

SMILES | pKi [1] | ED50 (Rattus norvegicus [2]) | pKi [3] | also measured
NCCc1c2c(cc3c1OCC3)OCC2 | 5.64 | 1430 | 8.28 | –
CC(N)Cc1c2c(c(Br)c3c1OCC3)OCC2 (stereo unspecified) | 7.74 | 61 | 8.37 | pKi [4]: 8.64; pKi [5]: 9.52; pKi [6]: 8.80; pKi [7]: 7.97; pKi [8]: 8.94; pKi [9]: 9.32
NCCc1c2c(c(Br)c3c1OCC3)OCC2 | 7.47 | – | 9.10 | –
Cc1c2c(c(CC(C)N)c3c1OCC3)OCC2 (stereo unspecified) | – | 780 | – | –
COc1cc(Br)c2c(c1CC(C)N)CCO2 (stereo unspecified) | – | 570 | – | –
CC(N)Cc1c2c(cc3c1OCC3)OCC2 (stereo unspecified) | 5.70 | 64000 | 7.54 | –
COc1cc(CC(C)N)c(OC)cc1Br (stereo unspecified) [BROLAMFETAMINE] | – | – | 8.21 | –
CCN(CC)C(=O)[C@@H]1C=C2c3cccc4[nH]cc(c34)C[C@H]2N(C)C1 [LYSERGIDE] | – | – | – | ED50 (Rattus norvegicus [10]): 40 µmol/kg
